Results taken from ChEMBL document CHEMBL3352791, “Thioaryl naphthylmethanone oxime ether analogs as novel anticancer agents” (J Med Chem, 2014).
The source made the active and inactive calls. The rule behind the calls is not given here.

What was measured:
[1] = molecular target: Epidermal growth factor receptor (Homo sapiens) (UniProt P00533); assay: Inhibition of EGF-induced EGFR phosphorylation at Tyr1045 in human MDA-MB-231 cells at 1 uM by ELISA; assay type: cell-based
[2] = molecular target: Epidermal growth factor receptor (Homo sapiens) (UniProt P00533); assay: Inhibition of EGF-induced EGFR phosphorylation at Tyr1173 in human MDA-MB-231 cells at 0.1 uM by ELISA; assay type: cell-based
Procedure, shortened: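 MDA-MB-231 cells pretreated 1 h in serum-free medium, then EGF-stimulated for 15 min and lysed. Equal lysate protein (Bradford) assayed by ELISA kits for p-EGFR (Tyr1068, Tyr845, Tyr1173) and p-HER2. Absorbance read at 450 nm, normalized to total EGFR or HER2.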

MDA-MB-231 [3] = assay: Inhibition of VEGF expression in human MDA-MB-231 cells at 5 uM by ELISA; assay type: functional, cell-based
[4] = molecular target: ETS domain-containing protein Elk-1 (Homo sapiens) (UniProt P19419); assay: Inhibition of EGF-induced phosphorylated ELK1 in human MDA-MB-231 cells at 1 uM by ELISA; assay type: cell-based
Sequence of ETS domain-containing protein Elk-1 (Homo sapiens) (P19419 whole entry, the tested form may be a part): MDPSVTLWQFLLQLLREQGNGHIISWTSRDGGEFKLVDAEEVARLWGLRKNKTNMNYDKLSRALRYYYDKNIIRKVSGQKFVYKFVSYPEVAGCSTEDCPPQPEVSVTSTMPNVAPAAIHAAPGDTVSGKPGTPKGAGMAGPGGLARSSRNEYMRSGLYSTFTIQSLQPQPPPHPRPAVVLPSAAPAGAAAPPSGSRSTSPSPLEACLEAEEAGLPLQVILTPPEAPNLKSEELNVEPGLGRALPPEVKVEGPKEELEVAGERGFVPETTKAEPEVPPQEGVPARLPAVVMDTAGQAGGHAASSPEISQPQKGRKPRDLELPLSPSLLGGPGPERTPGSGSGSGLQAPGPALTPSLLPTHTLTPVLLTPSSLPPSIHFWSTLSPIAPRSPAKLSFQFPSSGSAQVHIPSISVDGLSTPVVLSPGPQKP

[5] = molecular target: Epidermal growth factor receptor (Homo sapiens) (UniProt P00533); assay: Inhibition of EGF-induced EGFR phosphorylation at Tyr992 in human MCF7 cells at 1 uM by ELISA; assay type: cell-based
MDA-MB-231 [6] = assay: Inhibition of TGFbeta expression in human MDA-MB-231 cells at 5 uM by ELISA; assay type: functional, cell-based
MCF7 [7] = assay: Antitumor activity against human MCF7 cells xenografted in NIH-3 mouse assessed as reduction in PCNA level in tumor at 16 mg/kg, po for 25 days by Western blot analysis; assay type: functional, organism-based; parameters: dose 16 mg/kg
[8] = molecular target: Insulin receptor (Homo sapiens) (UniProt P06213); assay: Inhibition of IR (unknown origin) at 10 uM
Sequence of Insulin receptor (Homo sapiens) (P06213 28-758 limits assumed): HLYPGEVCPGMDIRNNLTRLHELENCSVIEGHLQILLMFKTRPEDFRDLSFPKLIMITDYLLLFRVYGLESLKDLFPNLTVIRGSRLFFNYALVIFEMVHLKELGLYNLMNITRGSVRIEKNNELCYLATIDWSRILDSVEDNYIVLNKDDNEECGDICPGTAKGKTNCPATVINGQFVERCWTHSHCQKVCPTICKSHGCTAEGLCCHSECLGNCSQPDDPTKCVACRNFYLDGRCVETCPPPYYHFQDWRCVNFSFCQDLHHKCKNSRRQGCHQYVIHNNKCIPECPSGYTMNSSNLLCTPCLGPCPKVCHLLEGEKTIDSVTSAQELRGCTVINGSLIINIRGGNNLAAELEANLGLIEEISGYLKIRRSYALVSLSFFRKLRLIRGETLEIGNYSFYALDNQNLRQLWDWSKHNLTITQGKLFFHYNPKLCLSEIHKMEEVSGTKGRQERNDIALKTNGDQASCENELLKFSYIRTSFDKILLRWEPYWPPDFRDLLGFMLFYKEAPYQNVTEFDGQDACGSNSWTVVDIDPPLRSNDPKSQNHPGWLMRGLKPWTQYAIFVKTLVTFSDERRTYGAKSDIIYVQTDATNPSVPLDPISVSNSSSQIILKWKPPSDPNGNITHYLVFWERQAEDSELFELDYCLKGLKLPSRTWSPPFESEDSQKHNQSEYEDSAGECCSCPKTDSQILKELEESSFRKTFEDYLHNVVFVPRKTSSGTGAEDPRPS
Sequence of Insulin receptor (Homo sapiens) (P06213 763-1382 limits assumed): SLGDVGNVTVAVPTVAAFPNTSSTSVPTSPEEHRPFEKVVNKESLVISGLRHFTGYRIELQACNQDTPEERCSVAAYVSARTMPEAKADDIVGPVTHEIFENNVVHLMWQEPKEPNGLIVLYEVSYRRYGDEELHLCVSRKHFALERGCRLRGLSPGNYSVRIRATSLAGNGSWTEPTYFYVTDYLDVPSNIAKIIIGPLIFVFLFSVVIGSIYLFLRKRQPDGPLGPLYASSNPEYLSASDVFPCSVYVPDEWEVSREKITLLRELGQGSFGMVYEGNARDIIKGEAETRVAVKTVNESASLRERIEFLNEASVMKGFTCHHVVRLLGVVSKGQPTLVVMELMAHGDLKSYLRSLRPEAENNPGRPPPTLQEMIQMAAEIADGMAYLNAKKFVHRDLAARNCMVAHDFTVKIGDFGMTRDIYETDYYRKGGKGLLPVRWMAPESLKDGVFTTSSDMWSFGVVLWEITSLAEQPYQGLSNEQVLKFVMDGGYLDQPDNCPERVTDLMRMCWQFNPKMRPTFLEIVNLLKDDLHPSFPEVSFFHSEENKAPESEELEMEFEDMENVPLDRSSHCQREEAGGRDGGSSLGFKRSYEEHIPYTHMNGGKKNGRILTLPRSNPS

MDA-MB-231 [9] = assay: Inhibition of secreted PAI-1 protein expression in human MDA-MB-231 cells at 1 uM after 24 hrs by ELISA; assay type: functional, cell-based
Procedure, shortened: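 MDA-MB-231 cells were treated at 1µM for 24 h, with or without EGF. PAI-1 protein concentration in the collected conditioned medium was then measured by ELISA.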

[10] = molecular target: Epidermal growth factor receptor (Homo sapiens) (UniProt P00533); assay: Inhibition of EGFR phosphorylation at Tyr790 (unknown origin) at 10 uM
MDA-MB-231 [11] = assay: Inhibition of TGF-betaR1 expression in human MDA-MB-231 cells at 1 uM after 24 hrs by qPCR analysis; assay type: functional, cell-based
Procedure, shortened: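 Gene expression was measured by qPCR in MDA-MB-231 breast cancer cells treated with 1µM compound. GAPDH served as the housekeeping internal control.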

[12] = molecular target: cGMP-dependent 3',5'-cyclic phosphodiesterase (Homo sapiens) (UniProt O00408); assay: Inhibition of PDE2A3 (unknown origin) activity at 1 to 10 uM
Sequence of cGMP-dependent 3',5'-cyclic phosphodiesterase (Homo sapiens) (O00408 whole entry, canonical isoform): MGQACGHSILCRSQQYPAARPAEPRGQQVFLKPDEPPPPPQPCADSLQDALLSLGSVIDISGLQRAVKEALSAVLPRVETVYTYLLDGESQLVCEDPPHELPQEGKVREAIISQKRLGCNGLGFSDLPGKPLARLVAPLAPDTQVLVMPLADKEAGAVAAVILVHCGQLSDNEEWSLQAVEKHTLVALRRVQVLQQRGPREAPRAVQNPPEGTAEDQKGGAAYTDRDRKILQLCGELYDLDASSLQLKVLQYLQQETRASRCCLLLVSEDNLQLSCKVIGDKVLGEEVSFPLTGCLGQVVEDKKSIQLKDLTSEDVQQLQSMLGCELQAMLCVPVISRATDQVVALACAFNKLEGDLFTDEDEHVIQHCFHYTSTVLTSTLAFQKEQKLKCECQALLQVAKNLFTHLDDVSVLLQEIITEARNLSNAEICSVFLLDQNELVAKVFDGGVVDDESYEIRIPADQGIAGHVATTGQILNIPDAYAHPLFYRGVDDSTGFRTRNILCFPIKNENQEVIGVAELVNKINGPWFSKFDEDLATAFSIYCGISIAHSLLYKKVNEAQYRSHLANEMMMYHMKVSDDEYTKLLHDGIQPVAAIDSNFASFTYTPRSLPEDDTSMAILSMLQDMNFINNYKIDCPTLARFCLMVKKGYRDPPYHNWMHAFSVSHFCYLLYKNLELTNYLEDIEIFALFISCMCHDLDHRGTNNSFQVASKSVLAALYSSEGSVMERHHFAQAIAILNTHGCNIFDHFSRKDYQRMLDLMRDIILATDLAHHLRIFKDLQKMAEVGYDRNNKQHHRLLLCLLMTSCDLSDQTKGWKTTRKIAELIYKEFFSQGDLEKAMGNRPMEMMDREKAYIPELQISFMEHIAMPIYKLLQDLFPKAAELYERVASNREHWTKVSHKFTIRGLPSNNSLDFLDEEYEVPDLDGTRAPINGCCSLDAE
Procedure, shortened: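 Recombinant PDE isoform activity was read by fluorescence polarization. A binding reagent complexes with the nucleotide monophosphate that the phosphodiesterase generates from cAMP/cGMP, and this raises the polarization of the labelled substrate. Reference standards were PDE1A3 10µM IBMX, PDE2A3 1nM BAY 60-7550, PDE3CAT 1µM cilostazol, PDE4CAT rolipram, PDE5CAT 0.1µM sildenafil, PDE7A […], PDE8A1 10µM BRL-50481, PDE9A1 1µM SB 36216 and PDE11A1 dipyridamole.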

MCF7 [13] = assay: Antitumor activity against human MCF7 cells xenografted in NIH-3 mouse assessed as large area of stroma/deletion of epithelial cells at 16 mg/kg, po for 25 days; assay type: functional, organism-based; parameters: dose 16 mg/kg
[14] = molecular target: Induced myeloid leukemia cell differentiation protein Mcl-1 (Homo sapiens) (UniProt Q07820); assay: Inhibition of basal level Mcl1 phosphorylation in human MDA-MB-231 cells at 1 uM by ELISA; assay type: cell-based
Sequence of Induced myeloid leukemia cell differentiation protein Mcl-1 (Homo sapiens) (Q07820 whole entry): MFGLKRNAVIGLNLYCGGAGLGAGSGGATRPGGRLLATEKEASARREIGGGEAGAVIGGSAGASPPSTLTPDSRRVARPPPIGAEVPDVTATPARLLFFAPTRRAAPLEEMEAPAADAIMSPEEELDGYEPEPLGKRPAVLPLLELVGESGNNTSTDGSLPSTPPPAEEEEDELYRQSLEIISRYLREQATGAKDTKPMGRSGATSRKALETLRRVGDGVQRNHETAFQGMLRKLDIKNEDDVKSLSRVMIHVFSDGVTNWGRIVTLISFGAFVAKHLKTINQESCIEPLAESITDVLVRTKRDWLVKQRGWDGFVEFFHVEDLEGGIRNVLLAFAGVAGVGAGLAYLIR

[15] = molecular target: T1, Signal transducer and activator of transcription 1-alpha/beta (Homo sapiens) (UniProt P42224); assay: Inhibition of EGF-induced STAT1 phosphorylation in human MCF7 cells at 1 uM by ELISA; assay type: cell-based
T1 sequence (whole entry): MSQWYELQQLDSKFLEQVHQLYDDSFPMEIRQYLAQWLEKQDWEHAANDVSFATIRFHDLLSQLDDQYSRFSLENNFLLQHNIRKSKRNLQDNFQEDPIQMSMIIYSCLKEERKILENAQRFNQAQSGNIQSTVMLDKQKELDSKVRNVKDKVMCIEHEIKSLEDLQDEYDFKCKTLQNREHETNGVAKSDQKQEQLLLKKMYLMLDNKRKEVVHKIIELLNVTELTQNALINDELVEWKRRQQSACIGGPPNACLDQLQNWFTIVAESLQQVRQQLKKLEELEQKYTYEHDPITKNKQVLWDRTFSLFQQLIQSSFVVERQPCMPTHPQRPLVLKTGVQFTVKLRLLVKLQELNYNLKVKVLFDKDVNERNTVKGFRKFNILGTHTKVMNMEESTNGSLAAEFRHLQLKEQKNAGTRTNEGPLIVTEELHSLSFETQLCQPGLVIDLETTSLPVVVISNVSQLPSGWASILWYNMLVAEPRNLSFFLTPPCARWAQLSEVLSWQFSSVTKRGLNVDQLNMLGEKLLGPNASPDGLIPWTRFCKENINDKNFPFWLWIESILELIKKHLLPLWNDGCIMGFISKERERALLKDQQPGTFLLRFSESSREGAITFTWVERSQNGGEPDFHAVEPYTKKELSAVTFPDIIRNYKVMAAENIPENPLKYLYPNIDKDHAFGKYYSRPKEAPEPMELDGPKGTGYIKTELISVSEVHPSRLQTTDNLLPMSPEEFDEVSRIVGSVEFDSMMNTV

MDA-MB-231 [16] = assay: Inhibition of EGF-induced cell migration in human MDA-MB-231 cells assessed as decrease in number of cells toward free space at 1 uM after 24 hrs by wound healing assay; assay type: functional, cell-based
Procedure, shortened: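 Confluent MDA-MB-231 monolayers scratch-wounded, washed and treated at 1μM in serum-free medium ± EGF (100ng/ml) for 24 h. Wound closure measured as distances in six random fields at 10×.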

[17] = Safety index, ratio of IC50 for human MCF10A cells to EC50 for human ER-positive MDA-MB-231 cells; conditions: MCF10A cells versus
[18] = Safety index, ratio of IC50 for human MCF10A cells to EC50 for human DLD1 cells; assay type: toxicity, cell-based, MCF-10A; conditions: MCF10A cells versus DLD1 cells, read-out: Ratio IC50/EC50
Procedure, shortened: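 Safety index is the IC50 in the normal cells divided by the EC50 in the cancer cells. Both values come from MTT assays: cells in DMEM with 10% FBS, serum-starved 4 h, then exposed to compound across a 100nM-50µM dose range with 0.1% DMSO as vehicle control.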

Ishikawa = assay: Antiproliferative activity against human ER-positive Ishikawa cells after 24 hrs by MTT assay; assay type: functional, cell-based; conditions: ishikawa
MCF7 [19] = assay: Antitumor activity against human MCF7 cells xenografted in NIH-3 mouse assessed as increase in TUNEL positive cells at 16 mg/kg, po for 25 days relative to control; assay type: functional

Sequence of Epidermal growth factor receptor (Homo sapiens) (P00533 whole entry): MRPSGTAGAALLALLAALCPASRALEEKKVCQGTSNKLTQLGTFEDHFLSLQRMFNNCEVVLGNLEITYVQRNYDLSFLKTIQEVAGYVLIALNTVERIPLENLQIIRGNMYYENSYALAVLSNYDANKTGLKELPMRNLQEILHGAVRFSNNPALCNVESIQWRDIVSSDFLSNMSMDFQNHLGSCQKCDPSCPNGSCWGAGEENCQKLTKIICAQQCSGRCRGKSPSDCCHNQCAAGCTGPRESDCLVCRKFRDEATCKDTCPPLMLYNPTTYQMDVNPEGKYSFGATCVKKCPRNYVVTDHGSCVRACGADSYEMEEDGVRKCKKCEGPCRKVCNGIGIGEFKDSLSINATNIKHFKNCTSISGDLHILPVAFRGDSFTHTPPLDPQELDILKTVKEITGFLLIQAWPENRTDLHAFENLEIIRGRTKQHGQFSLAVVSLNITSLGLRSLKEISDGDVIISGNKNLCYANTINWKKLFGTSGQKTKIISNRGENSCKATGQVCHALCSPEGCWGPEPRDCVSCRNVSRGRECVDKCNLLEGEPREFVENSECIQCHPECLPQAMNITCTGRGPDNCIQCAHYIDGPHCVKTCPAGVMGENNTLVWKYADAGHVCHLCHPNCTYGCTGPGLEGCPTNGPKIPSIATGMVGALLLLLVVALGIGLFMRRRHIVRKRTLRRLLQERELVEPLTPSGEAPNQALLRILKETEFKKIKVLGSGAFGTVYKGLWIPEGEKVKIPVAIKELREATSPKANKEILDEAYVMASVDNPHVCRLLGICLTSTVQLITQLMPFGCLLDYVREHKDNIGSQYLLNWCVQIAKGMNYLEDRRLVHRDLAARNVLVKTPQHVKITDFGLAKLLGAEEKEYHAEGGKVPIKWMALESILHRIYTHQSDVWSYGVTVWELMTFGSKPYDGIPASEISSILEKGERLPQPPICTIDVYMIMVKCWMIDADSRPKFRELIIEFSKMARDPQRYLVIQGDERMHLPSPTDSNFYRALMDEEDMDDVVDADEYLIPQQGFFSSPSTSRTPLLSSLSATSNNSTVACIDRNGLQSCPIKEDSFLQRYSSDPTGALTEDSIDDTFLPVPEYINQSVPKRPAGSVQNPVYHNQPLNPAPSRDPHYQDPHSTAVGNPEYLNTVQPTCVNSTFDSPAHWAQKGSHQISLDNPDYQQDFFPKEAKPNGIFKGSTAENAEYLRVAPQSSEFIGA

With `CCN(CC)CCO/N=C(\c1ccc(SC)cc1)c1cccc2ccccc12` the inhibition [1] was “Active”, the inhibition [2] was “Active” and the inhibition (MDA-MB-231 [3]) was “inactive”. For the same compound, the inhibition [4] was “Active”, the inhibition [5] was “Active” and the inhibition (MDA-MB-231 [6]) was “inactive”. The inhibition (MCF7 [7]) was “Active”, the inhibition [8] was “inactive” and the inhibition (MDA-MB-231 [9]) was “Active”. The inhibition [10] was “inactive”, the inhibition (MDA-MB-231 [11]) was “inactive” and the inhibition [12] was “inactive”. The Activity (MCF7 [13]) was “Active”, the inhibition [14] was “Active” and the inhibition [15] was “inactive”. The inhibition (MDA-MB-231 [16]) was “Active”.

For `CCN(CC)CCO/N=C(\c1ccc(SC)cc1)c1cccc2ccccc12.O=C(O)C(=O)O`, the selectivity ratio [17] was 50, the selectivity ratio [18] was 1.2 and the EC50 (Ishikawa) was 12 µM. The Activity (MCF7 [19]) was >50%.
